Data reported in ChEMBL document CHEMBL4152337, “Novel indolo-sophoridinic scaffold as Topo I inhibitors: Design, synthesis and biological evaluation as anticancer agents” (Eur J Med Chem, 2018).
Active and inactive are the calls of the source. The calls are words filed in the database; no cut-off is given here.

Tests used:
HepG2 [1] = test: Cytotoxicity against human HepG2 cells assessed as reduction in cell viability after 48 hrs by MTT assay; format: functional, cell-based; details: HepG2, 48 h
Summary of the method: (§1)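 Cells at 3–4 × 10⁴/mL in DMEM + 10% FBS, pre-incubated 24 h in 5% CO₂. Then exposed 48 h to serial dilutions at 1, 5, 10, 20 and 50 µM; final DMSO <0.1%. MTT (5 mg/mL solution) added for 4 h at 37 °C, supernatant removed, formazan dissolved in DMSO, colorimetric read-out.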

CNE-2 = test: Cytotoxicity against human CNE2 cells assessed as reduction in cell viability after 48 hrs by MTT assay; format: functional, cell-based; details: CNE-2, 48 h; summary of the method: as §1
A549 = test: Cytotoxicity against human A549 cells assessed as reduction in cell viability after 48 hrs by MTT assay; format: functional, cell-based; details: A549, 48 h; summary of the method: as §1
[2] = biological target: T1, DNA topoisomerase 1 (Homo sapiens) (UniProt P11387); test: Inhibition of recombinant human topoisomerase-1-mediated relaxation of supercoiled pBR322 DNA at 500 uM after 30 mins by ethidium bromide staining based assay
T1 sequence (whole entry): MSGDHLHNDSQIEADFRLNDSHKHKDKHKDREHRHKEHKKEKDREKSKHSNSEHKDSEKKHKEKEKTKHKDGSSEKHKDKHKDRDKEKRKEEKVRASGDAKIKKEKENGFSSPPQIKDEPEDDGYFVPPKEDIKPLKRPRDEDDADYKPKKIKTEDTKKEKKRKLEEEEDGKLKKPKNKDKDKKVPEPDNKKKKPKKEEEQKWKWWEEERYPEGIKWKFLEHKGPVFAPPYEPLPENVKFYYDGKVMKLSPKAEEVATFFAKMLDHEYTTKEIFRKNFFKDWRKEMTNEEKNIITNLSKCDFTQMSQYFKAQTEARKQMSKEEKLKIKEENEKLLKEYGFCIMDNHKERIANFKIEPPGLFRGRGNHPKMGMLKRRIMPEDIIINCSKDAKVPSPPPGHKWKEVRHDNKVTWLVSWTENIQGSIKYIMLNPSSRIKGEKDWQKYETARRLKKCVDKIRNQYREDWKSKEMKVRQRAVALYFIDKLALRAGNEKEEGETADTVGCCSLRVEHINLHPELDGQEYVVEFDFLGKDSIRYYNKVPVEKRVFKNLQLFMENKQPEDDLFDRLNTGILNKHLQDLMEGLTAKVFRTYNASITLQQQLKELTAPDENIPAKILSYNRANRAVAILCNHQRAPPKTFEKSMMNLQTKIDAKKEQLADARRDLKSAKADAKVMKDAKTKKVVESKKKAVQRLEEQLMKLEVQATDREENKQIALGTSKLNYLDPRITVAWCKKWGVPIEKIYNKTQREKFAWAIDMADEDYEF
Summary of the method: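 Reactions stopped with loading buffer containing 0.5% SDS, bromophenol blue and 15% glycerol. Products run on a horizontal 0.8% agarose gel in 1× TAE at 4 V/cm for 40 min at room temperature. Gel stained with ethidium bromide and imaged.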

HepG2 [3] = test: Cell cycle arrest in human HepG2 cells accumulation at G1 phase at 2 to 6 mM after 24 hrs by propidium iodide staining-based flow cytometric analysis; format: functional
Summary of the method: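 HepG2 cells were seeded at 2 × 10⁵ per well in DMEM with 10% FBS and treated at three concentrations (2, 4, 6) for 24 h. Cells were fixed in cold 75% ethanol at 4 °C overnight, washed in PBS, then given RNase at 37 °C for 30 min and propidium iodide in the dark for 30 min. Read by flow cytometry; mean SD; three independent experiments.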

HepG2 [4] = test: Antitumor activity against human HepG2 cells xenografted in BALB/C nude mouse assessed as tumor volume at 40 mg/kg, ip treated twice per week for 25 days (reference value: 1185.78 +/- 137.44 mm3); format: functional
HepG2 [5] = test: Antitumor activity against human HepG2 cells xenografted in BALB/C nude mouse assessed as tumor weight at 40 mg/kg, ip treated twice per week for 25 days (reference value: 0.84 +/- 0.09 g); format: functional
Summary of the method: (§2)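 Female BALB/c nude mice, 5–6 weeks old, with subcutaneous flank xenografts of 8 × 10⁶ HepG2 cells. Randomized when tumors reached ~150–200 mm³. Dosed ip twice weekly for 25 days at 40 mg/kg; vehicle was saline with 10% DMSO (n = 6 vehicle, n = 5 per treated group). Caliper measurements every other day, volume = 0.5 × L × W². Tumors excised and weighed at end. Mean ± SD; t-test versus vehicle.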

HepG2 [6] = test: Antitumor activity against human HepG2 cells xenografted in BALB/C nude mouse assessed as tumor growth at 40 mg/kg, ip treated twice per week for 25 days relative to control; format: functional; summary of the method: as §2

Row | SMILES | IC50 (HepG2 [1]) [µM] | IC50 (CNE-2) [µM] | IC50 (A549) [µM] | inhibition [2] | Activity (HepG2 [3]) | Activity (HepG2 [4]) [mm3] | Activity (HepG2 [5]) [g] | T/C (HepG2 [6]) [%]
1 | COC(=O)CCC[C@@H]1[C@H]2CCCN3CCC[C@H](CN1Cc1cn(Cc4ccc(C(F)(F)F)cc4)c4ccccc14)[C@@H]23 | 6.1 | 4.8 | 7.4 |  |  |  |  | 
2 | CC[C@@]1(O)C(=O)OCc2c1cc1n(c2=O)Cc2cc3ccccc3nc2-1 [CAMPTOTHECIN] | 13.2 | 0.1 | 5.5 |  |  |  |  | 
3 | COC(=O)CCC[C@@H]1[C@H]2CCCN3CCC[C@H](CN1Cc1cn(Cc4c(Cl)cccc4Cl)c4ccccc14)[C@@H]23 | 8.5 | 6.7 | 3.7 |  |  |  |  | 
4 | COC(=O)CCC[C@@H]1[C@H]2CCCN3CCC[C@H](CN1Cc1c[nH]c4ccc(C#N)cc14)[C@@H]23 | > 50 | 15.3 | > 50 |  |  |  |  | 
5 | COC(=O)CCC[C@@H]1[C@H]2CCCN3CCC[C@H](CN1Cc1cn(Cc4cccc(F)c4)c4ccccc14)[C@@H]23 | 12.1 | 12.1 | 42.3 |  |  |  |  | 
6 | COC(=O)CCC[C@@H]1[C@H]2CCCN3CCC[C@H](CN1Cc1cn(Cc4ccc5ccccc5c4)c4ccccc14)[C@@H]23 | 8.6 | 7.8 | 24 | Active |  |  |  | 
7 | COC(=O)CCC[C@@H]1[C@H]2CCCN3CCC[C@H](CN1Cc1c[nH]c4ccc(C)cc14)[C@@H]23 | 23.8 | 49.4 | > 50 |  |  |  |  | 
8 | COC(=O)CCC[C@@H]1[C@H]2CCCN3CCC[C@H](CN1Cc1cn(Cc4ccc(C(F)(F)F)cc4)c4ccc(F)cc14)[C@@H]23 | 7.7 | 6.9 | 12.8 |  |  |  |  | 
9 | COC(=O)CCC[C@@H]1[C@H]2CCCN3CCC[C@H](CN1Cc1c(C(=O)OC)[nH]c4ccccc14)[C@@H]23 | > 50 | 26.4 | > 50 |  |  |  |  | 
10 | COC(=O)CCC[C@@H]1[C@H]2CCCN3CCC[C@H](CN1Cc1c[nH]c4ccc(Cl)cc14)[C@@H]23 | > 50 | 17.9 | > 50 |  |  |  |  | 
11 | O=C1CCC[C@@H]2[C@H]3CCCN4CCC[C@H](CN12)[C@@H]34 [SOPHORIDINE] |  | 5380 | 5840 |  | Active | 1204.27 | 0.97 | 93.38
12 | COC(=O)CCC[C@@H]1[C@H]2CCCN3CCC[C@H](CN1Cc1cn(Cc4ccc(Cl)cc4)c4ccccc14)[C@@H]23 | 6.5 | 4.6 | 5.2 | Active |  |  |  | 
13 | COC(=O)CCC[C@@H]1[C@H]2CCCN3CCC[C@H](CN1Cc1cn(Cc4ccc(F)cc4)c4ccccc14)[C@@H]23 | 8.6 | 3.5 | 29.6 |  |  |  |  | 
14 | COC(=O)CCC[C@@H]1[C@H]2CCCN3CCC[C@H](CN1Cc1c[nH]c4cccc(F)c14)[C@@H]23 | > 50 | > 50 | > 50 |  |  |  |  | 
15 | COC(=O)CCC[C@@H]1[C@H]2CCCN3CCC[C@H](CN1Cc1cn(Cc4c(Cl)cccc4Cl)c4ccc(F)cc14)[C@@H]23 | 18.4 | 9.3 | 39.8 |  |  |  |  | 
16 | COC(=O)CCC[C@@H]1[C@H]2CCCN3CCC[C@H](CN1Cc1cn(Cc4ccc(Br)cc4)c4ccccc14)[C@@H]23 | 4.8 | 4.3 | 3.5 |  |  |  |  | 

Row | SMILES | IC50 (HepG2 [1]) [µM] | IC50 (CNE-2) [µM] | IC50 (A549) [µM] | inhibition [2] | Activity (HepG2 [3]) | Activity (HepG2 [4]) [mm3] | Activity (HepG2 [5]) [g] | T/C (HepG2 [6]) [%]
17 | OCCCC[C@@H]1[C@H]2CCCN3CCC[C@H](CN1Cc1cn(Cc4ccccc4)c4ccccc14)[C@@H]23 | 2.3 | 2.2 | 33.7 | Active |  |  |  | 
18 | COC(=O)CCC[C@@H]1[C@H]2CCCN3CCC[C@H](CN1Cc1cn(Cc4ccc(Cl)cc4)c4ccc(F)cc14)[C@@H]23 | 7.3 | 6.1 | 10.6 |  |  |  |  | 
19 | OCCCC[C@@H]1[C@H]2CCCN3CCC[C@H](CN1Cc1c[nH]c4ccccc14)[C@@H]23 | > 50 | > 50 | > 50 |  |  |  |  | 
20 | COC(=O)CCC[C@@H]1[C@H]2CCCN3CCC[C@H](CN1Cc1cn(Cc4ccccc4)c4ccccc14)[C@@H]23 | 5.5 | 3.3 | 43.4 | Active |  |  |  | 
21 | COC(=O)CCC[C@@H]1[C@H]2CCCN3CCC[C@H](CN1Cc1cn(C)c4ccccc14)[C@@H]23 | 15.2 | 43.4 | 42.8 |  |  |  |  | 
22 | COC(=O)CCC[C@@H]1[C@H]2CCCN3CCC[C@H](CN1Cc1c[nH]c4ccc(F)cc14)[C@@H]23 | > 50 | > 50 | > 50 |  |  |  |  | 
23 | CCn1cc(CN2C[C@H]3CCCN4CCC[C@@H]([C@H]34)[C@H]2CCCC(=O)OC)c2ccccc21 | 12.8 | 19.4 | 37.4 |  |  |  |  | 
24 | COC(=O)CCC[C@@H]1[C@H]2CCCN3CCC[C@H](CN1Cc1c[nH]c4ccc(Br)cc14)[C@@H]23 | 31.8 | 20.2 | 39.9 |  |  |  |  | 
25 | CCCCn1cc(CN2C[C@H]3CCCN4CCC[C@@H]([C@H]34)[C@H]2CCCC(=O)OC)c2ccccc21 | 6.2 | 8.6 | 42.8 |  |  |  |  | 
26 | COC(=O)CCC[C@@H]1[C@H]2CCCN3CCC[C@H](CN1Cc1cn(CC4CC4)c4ccccc14)[C@@H]23 | 14.4 | 13.4 | 30.3 |  |  |  |  | 
27 | COC(=O)CCC[C@@H]1[C@H]2CCCN3CCC[C@H](CN1Cc1c[nH]c4ccc([N+](=O)[O-])cc14)[C@@H]23 | > 50 | > 50 | > 50 |  |  |  |  | 
28 | COC(=O)CCC[C@@H]1[C@H]2CCCN3CCC[C@H](CN1Cc1cn(Cc4ccccc4F)c4ccccc14)[C@@H]23 | 21.7 | 14.8 | 49.3 |  |  |  |  | 
29 | COC(=O)CCC[C@@H]1[C@H]2CCCN3CCC[C@H](CN1Cc1c[nH]c4cc(F)ccc14)[C@@H]23 | > 50 | 17.1 | > 50 |  |  |  |  | 
30 | COC(=O)CCC[C@@H]1[C@H]2CCCN3CCC[C@H](CN1Cc1c[nH]c4ccc(OC)cc14)[C@@H]23 | > 50 | > 50 | > 50 |  |  |  |  | 
31 | COC(=O)CCC[C@@H]1[C@H]2CCCN3CCC[C@H](CN1Cc1c[nH]c4ccccc14)[C@@H]23 | 36.5 | 12.1 | 27.8 |  |  |  |  | 
